The structures appear in SMILES notation. pIC50: −log10 of the molar value. Activity calls are given as the source filed them. The calls are words filed in the database; no cut-off is given here.

Experimental findings from ChEMBL document CHEMBL4825680, “Structure-based discovery of potent and selective small-molecule inhibitors targeting signal transducer and activator of transcription 3 (STAT3)” (Eur J Med Chem, 2021) are described below.

Data set [1] concerns the target T1, Signal transducer and activator of transcription 3 (Homo sapiens, UniProt P40763). The data set can be described thus: Inhibition of STAT3 DNA binding in human MDA-MB-231 cells at 0.3 to 1 uM after 3 hrs by EMSA analysis. It is filed as cell-based. The following applies: dose 0.3-1 µM. In outline: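 Cells exposed to vehicle or compound for 3 h. Nuclear extracts prepared and BCA-quantified. Nuclear protein (8–10 µg) incubated with biotinylated STAT3 or STAT5 probe, resolved on 6% native polyacrylamide gel, transferred to nylon membrane and detected with a gel-shift kit.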

Data set [2] concerns MDA-MB-231. The experiment in a line: Inhibition of cell migration in human MDA-MB-231 cells incubated for 12 to 96 hrs by wound healing assay. In kind it is functional, cell-based. The following applies: dose 0.3-3 µM, time 12-96 hrs. Summed up:
(§1)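 Cells grown to 100% confluence, then scratched with a pipette tip. Treated with 0–3 μM until vehicle-treated cells had migrated into the scratch. Images taken by microscope after about 12–96 h. Triplicate experiments.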

Data set [3] in a line: Tmax in Sprague-Dawley rat at 10 mg/kg, po measured up to 24 hrs by LC-MS/MS analysis. It is filed as ADME, organism-based. Particulars: in vivo. In outline:
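Male SD rats dosed orally at 10 mg/kg in DMSO/0.5% HPMC (5/95, v/v). Blood drawn at 0.25, 0.5, 1, 2, 4, 8 and 24 h for plasma. Plasma analysed by LC-MS/MS on a UPLC BEH phenyl column with 0.1% formic acid water/acetonitrile.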

In data set [4] the test system is MDA231-LM2-4175. The data set can be described thus: Inhibition of cell migration in human MDA231-LM2-4175 cells incubated for 12 to 96 hrs by wound healing assay. It is filed as functional, cell-based. The following applies: dose 0.3-3 µM, time 12-96 hrs. In outline:
as §1

A short description of data set [5]: Half life in Sprague-Dawley rat at 10 mg/kg, po measured up to 24 hrs by LC-MS/MS analysis. It is filed as ADME, organism-based. Particulars: in vivo. Summed up:
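Male SD rats given a single oral dose of 10 mg/kg in DMSO/0.5% HPMC (5/95, v/v). Blood was drawn at 0.25, 0.5, 1, 2, 4, 8 and 24 h, and plasma was analysed by LC-MS/MS on a BEH phenyl column with a formic acid water/acetonitrile mobile phase.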

Data set [6] is described as follows: Toxicity in NOD/SCID mouse xenografted with patient-derived breast cancer cells assessed as change in body weight at 5 to 15 mg/kg, ip administered once daily for 20 days. The following applies: in vivo, 480 h.
Data set [7] has as its system MDA231-LM2-4175. The data set can be described thus: Induction of apoptosis in human MDA231-LM2-4175 cells assessed as increase in PARP cleavage at 1 uM after 48 hrs by Western blot analysis. In kind it is functional, cell-based. In outline: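 Breast cancer cells given vehicle (0.1% DMSO) or compound, then lysed in RIPA buffer with PMSF and phosphatase inhibitors. BCA-quantified lysate (20–50 µg) run on 8 or 12% SDS-PAGE and transferred to PVDF. Blocked in 5% BSA, probed overnight at 4 °C for PARP and cleaved caspase-7, HRP secondary, ECL detection. β-actin as loading control.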
(In western blotting, separated proteins are transferred to a membrane and probed.)

Data set [8] has as its system Breast cancer cell line. The data set can be described thus: Antitumor activity against patient-derived breast cancer cells xenografted in NOD/SCID mouse assessed as reduction in Mcl-1 expression at 5 to 15 mg/kg, iv administered once daily for 20 days by Western blotting analysis. In kind it is functional, organism-based. The following applies: Homo sapiens, dose 5-15 mg/kg, time 20.0 day. (Xenograft models place foreign cells or tissue in a host animal.)

Data set [9] relates to Breast cancer cell line. The data set can be described thus: Antitumor activity against patient-derived breast cancer cells xenografted in NOD/SCID mouse assessed as reduction in pY705-STAT3 expression at 5 to 15 mg/kg, iv administered once daily for 20 days by Western blotting analysis. The following applies: Homo sapiens, dose 5-15 mg/kg, time 20.0 day. In kind it is functional, organism-based.

Data set [10] can be described thus: Toxicity in NOD/SCID mouse xenografted with patient-derived breast cancer cells assessed as loss of appetite at 5 to 15 mg/kg, iv administered once daily for 20 days. It is filed as organism-based. Particulars: in vivo, 480 h, dose 5-15 mg/kg, time 20 day.
Data set [11] has as its system MDA-MB-468. The experiment in a line: Induction of apoptosis in human MDA-MB-468 cells assessed as late apoptotic cells at 1 uM after 48 hrs by Annexin-V-FITC/propidium iodide staining based flow cytometric analysis (reference value: 1.25%). In kind it is functional.
Data set [12] has as its system MDA-MB-468. The experiment in a line: Induction of apoptosis in human MDA-MB-468 cells assessed as late apoptotic cells at 3 uM after 48 hrs by Annexin-V-FITC/propidium iodide staining based flow cytometric analysis (reference value: 1.25%). It is filed as functional.
Data set [13] addresses T1, Signal transducer and activator of transcription 3. The data set can be described thus: Inhibition of STAT3 phosphorylation at Ser727 residue in human MDA-MB-468 cells at 3 uM after 3 hrs by Western blotting analysis. In kind it is cell-based.
Data set [14] shares this target. The data set can be described thus: Inhibition of STAT3 in human HCC70 cells assessed as downregulation of Mcl-1 expression at 0.3 to 3 uM after 24 hrs by western blot analysis. In kind it is cell-based. Particulars: dose 0.3-3 µM. In outline: (§2)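 TNBC cells given vehicle (0.1% DMSO) or graded compound levels for 24 h, lysed in RIPA with PMSF and phosphatase inhibitors. BCA-quantified lysate (20–50 µg) run on SDS-PAGE, transferred to PVDF, blocked in 5% BSA. Probed overnight at 4 °C for Bcl-xL, Mcl-1 and c-Myc, with β-actin. HRP secondary, ECL detection. Three independent experiments.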

Data set [15] shares this target. The experiment in a line: Inhibition of STAT3 in human MDA-MB-231 cells assessed as downregulation of c-Myc expression at 0.3 to 3 uM after 24 hrs by western blot analysis. The following applies: dose 0.3-3 µM. It is filed as cell-based. In outline: as §2
The test system of data set [16] is MDA-MB-468. The data set can be described thus: Induction of apoptosis in human MDA-MB-468 cells assessed as necrotic cells at 3 uM after 48 hrs by Annexin-V-FITC/propidium iodide staining based flow cytometric analysis (reference value: 0.240%). In kind it is functional. On the technique in general: In flow cytometry, cells or beads pass a laser one at a time.

The subject of data set [17] is MDA231-LM2-4175. The data set can be described thus: Antitumor activity against human MDA231-LM2-4175 cells xenografted in mouse assessed as reduction in Ki67 expression at 5 to 15 mg/kg, iv administered once daily for 20 days by immunohistochemical analysis. In kind it is functional, organism-based. Particulars: dose 5-15 mg/kg, time 20.0 day.
Data set [18] concerns MCF7. The experiment in a line: Antiproliferative activity against human MCF7 cells assessed as reduction in cell viability after 72 hrs by CCK8 assay. Particulars: MCF7, 72 h. In kind it is functional, cell-based. Summed up: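 Cells seeded at 1000–8000 per well were grown overnight, then exposed to 0.1–100 μM compound or 0.1% DMSO vehicle for 72 h. CCK-8 was added for 0.5–4 h at 37 °C and absorbance read at 480 nm. Viability = (OD compound − blank)/(OD vehicle − blank) × 100, with medium as blank. IC50 fitted from three independent experiments.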

Data set [19] is described as follows: Antitumor activity against human MDA231-LM2-4175 cells xenografted in mouse assessed as tumor growth inhibition at 5 mg/kg, iv administered once daily for 20 days. Particulars: MDA231-LM2-4175, iv, 480 h, time 20 day, read-out: TGI. It is filed as functional.
Data set [20] concerns MDA-MB-231. The data set can be described thus: Induction of apoptosis in human MDA-MB-231 cells assessed as necrotic cells at 1 uM after 48 hrs by Annexin-V-FITC/propidium iodide staining based flow cytometric analysis (Rvb =0.543%). In kind it is functional.
Data set [21] in a line: Induction of apoptosis in human MDA231-LM2-4175 cells assessed as early apoptotic cells at 1 uM after 48 hrs by Annexin-V-FITC/propidium iodide staining based flow cytometric analysis (reference value: 2.49%). In kind it is functional.
The target of data set [22] is T1, Signal transducer and activator of transcription 3. The data set can be described thus: Inhibition of STAT3 phosphorylation at Tyr705 residue in human MDA231-LM2-4175 cells after 3 hrs by Western blotting analysis. In kind it is cell-based. The following applies: dose 0.3-3 µM.
For data set [23] the target is unchanged. The experiment in a line: Inhibition of STAT3 phosphorylation at Tyr705 residue in human MDA-MB-231 cells after 3 hrs by Western blotting analysis. In kind it is cell-based. The following applies: dose 0.3-3 µM.

T1 sequence (P40763 whole entry): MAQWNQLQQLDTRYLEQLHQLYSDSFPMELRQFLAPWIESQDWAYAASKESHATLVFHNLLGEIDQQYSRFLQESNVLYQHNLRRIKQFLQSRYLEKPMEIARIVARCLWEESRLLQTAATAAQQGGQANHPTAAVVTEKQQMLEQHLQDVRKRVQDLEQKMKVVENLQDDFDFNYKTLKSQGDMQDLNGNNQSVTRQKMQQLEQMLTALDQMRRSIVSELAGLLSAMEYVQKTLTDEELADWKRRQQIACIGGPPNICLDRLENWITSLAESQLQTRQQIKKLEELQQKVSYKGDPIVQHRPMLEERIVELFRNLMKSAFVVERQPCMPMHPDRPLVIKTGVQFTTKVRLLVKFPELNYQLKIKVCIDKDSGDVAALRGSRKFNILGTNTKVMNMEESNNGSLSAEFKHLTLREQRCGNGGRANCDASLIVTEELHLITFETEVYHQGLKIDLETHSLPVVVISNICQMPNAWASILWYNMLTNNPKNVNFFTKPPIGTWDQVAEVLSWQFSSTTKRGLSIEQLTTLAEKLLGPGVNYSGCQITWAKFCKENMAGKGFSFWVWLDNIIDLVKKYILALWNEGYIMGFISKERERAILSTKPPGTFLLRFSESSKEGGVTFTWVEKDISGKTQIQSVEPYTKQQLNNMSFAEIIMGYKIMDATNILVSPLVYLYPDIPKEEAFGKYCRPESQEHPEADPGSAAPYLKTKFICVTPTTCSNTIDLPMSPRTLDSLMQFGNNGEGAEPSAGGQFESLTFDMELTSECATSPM

For orientation: Tmax means the time from dosing to the highest level. Usually half-life stands for how long it takes for the measured level to halve. Lower therefore signals fast loss. The pIC50 is −log10 of the IC50, conventionally taken in molar units. Regarding `O=C(Cc1c(-c2ccccc2)nc2ccccn12)Nc1ccc2c(c1)S(=O)(=O)C=C2`, the inhibition entry in data set [1], in data set [14] and in [15] was “Active” each time. Further, the inhibition entry in [2], in [4], in [22] and in [23] was “Dose-Dependent Effect” in each case. Besides, the Tmax in data set [3] was found to be 1.67 h. This compound had a half-life in [5] of 1.46 h. The Activity entry is reported as “Non-Toxic” in data set [6]; “Non-Toxic” in data set [10]; 16.6% in data set [11]; 27.8% in data set [12]; 1.33% in data set [16]; 1.57% in [20]. Moreover, in data set [21], the Activity is on record as 6.17%. Besides, the outcome in data set [7], in data set [8] and in data set [9] was Active. Further, the inhibition entry in data set [13] is “inactive”. Besides, in [17], the outcome was inactive. Moreover, the negative-log IC50 (pIC50) in [18] was 5.14. Besides, in data set [19], the inhibition in vivo at 5 mg/kg is 20.1%.
